Activity calls are given as the source filed them. The rule behind the calls is not given here.
Tests used:
[1] = Dissociation constant, pKa of the compound by titrimetric analysis; format: physicochemical
[2] = biological target: T1, Xanthine dehydrogenase/oxidase (Homo sapiens, UniProt P47989); experiment: Inhibition of xanthine oxidase (unknown origin) assessed as conversion of xanthine to uric acid under aerobic condition at 0.5 mM after 1 hr; settings: 500 µM
Method in brief: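 Oxidized-form incubation: xanthine oxidase (50 µL of 1.2 µM) was incubated aerobically for 1.0 h with 1.0 mL of a 5 × 10⁻⁴ M compound solution and EDTA in Tris-HCl buffer, total 2.75 mL. Xanthine was then added, and the initial rate of uric acid formation was read at 295 nm against controls without compound.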

[3] = biological target: T1, Xanthine dehydrogenase/oxidase; experiment: Inhibition of xanthine oxidase (unknown origin) assessed as conversion of xanthine to uric acid under anaerobic condition at 5 X 10^-4 M after 1 hr; settings: 500 µM
Method in brief: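 Reduced-form incubation: xanthine oxidase (50 µL of 1.2 µM), 1.0 mL of a 5 × 10⁻⁴ M compound solution and EDTA in pH 7.4 Tris were purged with N₂. Xanthine was added to reduce the enzyme, and the sealed tube was held 1 h at 25 °C (compound:enzyme 8.3 × 10³). The tube was then opened to air, xanthine added, and the 295 nm initial rate compared with controls.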

Oryctolagus cuniculus [4] = species on record: Oryctolagus cuniculus; experiment: Inhibition of rabbit liver guanase using 13.3 uM guanine as substrate assessed as ([I]/[S])50
Method in brief: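 Rabbit liver guanase in 1.0 mL pH 7.4 0.05 M Tris-HCl with 13.3 µM guanine and varying inhibitor, started by adding enzyme. Guanine loss read at 248 nm. V0/Vi was plotted against [I], and I50 was taken where V0/Vi = 2, then expressed relative to the substrate level. Values were reproducible within ±20%.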

[5] = Noncompetitive inhibition of rabbit liver guanase using guanine as substrate by Dixon plot analysis; set-up: species or system Oryctolagus cuniculus
Method in brief: (§1)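 Kinetics used rabbit liver guanase in pH 7.4 0.05 M Tris-HCl, with guanine at 20, 10, 6.4 and 4.8 µM and four inhibitor concentrations, read at 248 nm. Lineweaver–Burk (1/V vs 1/[S]) and Dixon (1/V vs [I]) plots were drawn. Ki was taken from the Dixon x-intercept ([…]).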

Oryctolagus cuniculus [6] = species on record: Oryctolagus cuniculus; experiment: Noncompetitive inhibition of rabbit liver guanase using guanine as substrate by Lineweaver-Burk plot analysis; method in brief: as §1
Oryctolagus cuniculus [7] = species on record: Oryctolagus cuniculus; experiment: Inhibition of rabbit liver guanase using guanine as substrate compound treated at 46 times substrate concentration
Method in brief: (§2)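 Rabbit liver guanase assay in 1.0 mL pH 7.4 0.05 M Tris-HCl with 13.3 µM guanine, started by adding enzyme. Guanine disappearance was followed at 248 nm and compared with a reaction run without inhibitor.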

Oryctolagus cuniculus [8] = species on record: Oryctolagus cuniculus; experiment: Inhibition of rabbit liver guanase using guanine as substrate compound treated at 28 times substrate concentration
Method in brief: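 Rabbit liver guanase, diluted from a 10 mg protein/mL stock, run at pH 7.4 in 0.05 M Tris-HCl with 13.3 µM guanine as substrate. Inhibitor was added at varying amounts, at least 28 times the substrate concentration. The enzyme was added last to start the reaction. Guanine loss was followed at 248 nm, and velocities were compared with the uninhibited control.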

Oryctolagus cuniculus [9] = species on record: Oryctolagus cuniculus; experiment: Inhibition of rabbit liver guanase using guanine as substrate compound treated at 32 times substrate concentration; method in brief: as §2
Oryctolagus cuniculus [10] = species on record: Oryctolagus cuniculus; experiment: Inhibition of rabbit liver guanase using guanine as substrate at 0.4 mM; method in brief: as §2

T1 sequence (P47989 whole entry): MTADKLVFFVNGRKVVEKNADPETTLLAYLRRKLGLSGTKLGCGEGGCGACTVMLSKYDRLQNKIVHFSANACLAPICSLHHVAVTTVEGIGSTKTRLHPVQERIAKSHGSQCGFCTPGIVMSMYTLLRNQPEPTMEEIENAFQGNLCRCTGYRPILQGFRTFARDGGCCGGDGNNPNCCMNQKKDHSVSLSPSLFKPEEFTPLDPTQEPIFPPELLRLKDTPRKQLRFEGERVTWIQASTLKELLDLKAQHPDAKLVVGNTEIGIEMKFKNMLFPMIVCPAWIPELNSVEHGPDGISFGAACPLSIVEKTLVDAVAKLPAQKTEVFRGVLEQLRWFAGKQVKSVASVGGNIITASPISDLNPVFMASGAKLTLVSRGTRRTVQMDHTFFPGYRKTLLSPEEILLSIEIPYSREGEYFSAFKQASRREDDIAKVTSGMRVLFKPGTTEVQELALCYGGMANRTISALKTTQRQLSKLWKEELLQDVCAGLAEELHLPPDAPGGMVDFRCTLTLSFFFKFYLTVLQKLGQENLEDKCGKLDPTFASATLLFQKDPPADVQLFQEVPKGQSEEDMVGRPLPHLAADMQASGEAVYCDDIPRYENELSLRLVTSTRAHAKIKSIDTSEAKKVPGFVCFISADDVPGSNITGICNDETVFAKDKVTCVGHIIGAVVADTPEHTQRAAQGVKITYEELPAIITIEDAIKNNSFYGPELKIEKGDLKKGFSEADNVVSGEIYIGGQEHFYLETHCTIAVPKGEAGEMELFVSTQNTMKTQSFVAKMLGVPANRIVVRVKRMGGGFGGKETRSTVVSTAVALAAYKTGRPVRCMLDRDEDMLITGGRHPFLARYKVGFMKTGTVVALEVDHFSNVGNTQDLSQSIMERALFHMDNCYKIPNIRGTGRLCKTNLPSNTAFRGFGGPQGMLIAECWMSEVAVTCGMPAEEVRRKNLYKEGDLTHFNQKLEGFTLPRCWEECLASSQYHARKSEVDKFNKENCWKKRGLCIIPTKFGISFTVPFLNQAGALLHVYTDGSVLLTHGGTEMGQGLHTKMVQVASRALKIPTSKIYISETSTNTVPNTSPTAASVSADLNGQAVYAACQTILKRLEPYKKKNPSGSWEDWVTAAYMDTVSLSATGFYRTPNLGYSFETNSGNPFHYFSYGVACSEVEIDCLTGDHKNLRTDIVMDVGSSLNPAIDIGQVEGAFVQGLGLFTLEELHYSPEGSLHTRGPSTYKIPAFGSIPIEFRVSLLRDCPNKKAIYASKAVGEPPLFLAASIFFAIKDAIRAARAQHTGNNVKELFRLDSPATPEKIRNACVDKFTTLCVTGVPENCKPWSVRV

Row | SMILES | pKa [1] | inhibition (INH) [2] | inhibition (INH) [3] | also measured
1 | NC1=NS(=O)(=O)Nc2[nH]cnc21 | – | – | – | inhibition (Oryctolagus cuniculus [7]): inactive
2 | O=C1NS(=O)(=O)Nc2nc[nH]c21 | – | Not Active | Not Active | inhibition (Oryctolagus cuniculus [8]): inactive
3 | NC1=NS(=O)(=O)Nc2[nH]ncc21 | 4.1 | Not Active | Not Active | inhibition (Oryctolagus cuniculus [9]): inactive
4 | O=c1[nH]cnc2nsnc12 | – | – | – | inhibition (Oryctolagus cuniculus [10]): inactive

Now from value to compound, other results behind:

Row | pKa [1] | inhibition (INH) [2] | inhibition (INH) [3] | SMILES | also measured
5 | 3.2 | Not Active | Not Active | NC1=NS(=O)(=O)Nc2nsnc21 | Ratio (Oryctolagus cuniculus [4]): 11; Ki [5]: 190 µM; inhibition (Oryctolagus cuniculus [6]): Active
6 | 6.5 | Not Active | Not Active | O=C1NS(=O)(=O)Nc2[nH]ncc21 | Ratio (Oryctolagus cuniculus [4]): 15; Ki [5]: 250 µM; inhibition (Oryctolagus cuniculus [6]): Active
7 | – | Not Active | Not Active | NC1=NS(=O)(=O)Nc2nc[nH]c21 | –
